According to ChEMBL document CHEMBL1149875, “DNA threading bis(9-aminoacridine-4-carboxamides): effects of piperidine sidechains on DNA binding, cytotoxicity and cell cycle arrest” (Bioorg Med Chem, 2008):
The source made the active and inactive calls. The rule behind the calls is not given here. *1 amine or outer side, *2 acyl side, *3 side chain or, on linkers, in order; H or OH if unused. Where a SMILES comes first, the peptide text is derived from it. Bridges are numbered along the chain shown (N, C = ends). Roman numbers before positions name the chains, in order. [ ]: non-standard residue; d: D form. Actinocin(1to9) = Cc1c2oc3c(C)ccc(C(=O)[*:2])c3nc-2c(C(=O)[*:1])c(N)c1=O; NMeV = CN[C@H](C(=O)O)C(C)C; Sar = CNCC(=O)O

How the values were obtained:
CCRF-CEM [1] = test: Cell cycle arrest in human CCRF-CEM cells assessed as accumulation at G2/M phase at 1 time IC50 after 24 hrs by flow cytometry; assay type: functional
Method in brief: (§1)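 CCRF-CEM cells seeded at 1 × 10^5 per ml in flasks and grown 24 h. Drug then added at 1×, 2×, 5× or 10× the measured 72 h IC50 and cells incubated a further 24 h; untreated controls. Cells washed in PBS, fixed in ice-cold ethanol, stained with propidium iodide and analysed by flow cytometry for % cells at G2/M.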

CCRF-CEM [2] = test: Cytotoxicity against human CCRF-CEM cells after 72 hrs; assay type: functional, cell-based
Method in brief: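 CCRF-CEM human leukaemia cells exposed to agents for 72 h at 37 °C in RPMI 1640 with 10% foetal bovine serum. Cells counted with a Coulter Counter, duplicates per concentration, experiment repeated ≥3 times; IC50 from curve fitting.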

Escherichia coli = test: Binding affinity to Escherichia coli pBR322 DNA assessed as equivalence binding ratio by agarose gel electrophoresis
Method in brief: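 Supercoiled pBR322 closed circular DNA (150 ng, 23.6 µM bp) mixed with dimer in tris acetate buffer pH 7.5, 40 mM for Pip dimers and 10 mM for NMP dimers; 1 h dark incubation at room temperature; 0.8% agarose gel, 74 V (5 V/cm), 1 h 15 min. Equivalence ratio in base-pair units, taken where supercoiling is removed and closed and nicked circles co-migrate; ≥3 titrations.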

CCRF-CEM [3] = test: Cell cycle arrest in human CCRF-CEM cells assessed as accumulation at G2/M phase after 24 hrs by flow cytometry; assay type: functional, cell-based; method in brief: as §1
CCRF-CEM [4] = test: Cell cycle arrest in human CCRF-CEM cells assessed as accumulation at G2/M phase at 5 times IC50 after 24 hrs by flow cytometry; assay type: functional; method in brief: as §1
CCRF-CEM [5] = test: Cell cycle arrest in human CCRF-CEM cells assessed as accumulation at G2/M phase at 10 times IC50 after 24 hrs by flow cytometry; assay type: functional; method in brief: as §1

SMILES | Ratio (Escherichia coli) | Activity (CCRF-CEM [1]) [%] | IC50 (CCRF-CEM [2]) [nM] | Activity (CCRF-CEM [3]) | Activity (CCRF-CEM [4]) [%] | Activity (CCRF-CEM [5]) [%]
COc1cc(NS(C)(=O)=O)ccc1Nc1c2ccccc2nc2ccccc12 [AMSACRINE] |  | 68 | 130 |  |  | 
CN1CCC(NC(=O)c2cccc3c(NCCN4CCN(CCNc5c6ccccc6nc6c(C(=O)NC7CCN(C)CC7)cccc56)CC4)c4ccccc4nc23)CC1 |  |  | 800 |  | 52 | 
Cc1c2oc3c(C)ccc(C(=O)N[C@@H]4C(=O)N[C@H](C(C)C)C(=O)N5CCC[C@H]5C(=O)N(C)CC(=O)N(C)[C@@H](C(C)C)C(=O)O[C@@H]4C)c3nc-2c(C(=O)N[C@@H]2C(=O)N[C@H](C(C)C)C(=O)N3CCC[C@H]3C(=O)N(C)CC(=O)N(C)[C@@H](C(C)C)C(=O)O[C@@H]2C)c(N)c1=O [DACTINOMYCIN] (I: T[dV]P[Sar][NMeV] / II: T[dV]P[Sar][NMeV]; ester I:1-I:C, II:1-II:C; linker I:N-II:N via Actinocin(1to9)) |  |  | 1.6 | inactive |  | 
CN(C)CCNC(=O)c1cccc2c(N)c3ccccc3nc12 |  |  | 120 |  |  | 61
O=C(NCCN1CCCCC1)c1cccc2c(NCCNCCNCCNc3c4ccccc4nc4c(C(=O)NCCN5CCCCC5)cccc34)c3ccccc3nc12 | 0.16 |  | 270 | inactive |  | 
O=C(NCCN1CCCCC1)c1cccc2c(NCCN3CCN(CCNc4c5ccccc5nc5c(C(=O)NCCN6CCCCC6)cccc45)CC3)c3ccccc3nc12 | 0.13 |  | 130 | inactive |  | 

Continued, in another order:

Ratio (Escherichia coli) | SMILES | Activity (CCRF-CEM [1]) [%] | IC50 (CCRF-CEM [2]) [nM] | Activity (CCRF-CEM [3]) | Activity (CCRF-CEM [4]) [%] | Activity (CCRF-CEM [5]) [%]
0.14 | O=C(NCCN1CCCCC1)c1cccc2c(NCCCNCCCNc3c4ccccc4nc4c(C(=O)NCCN5CCCCC5)cccc34)c3ccccc3nc12 |  | 260 | inactive |  | 
0.14 | O=C(NCCN1CCCCC1)c1cccc2c(NCCCCCCNc3c4ccccc4nc4c(C(=O)NCCN5CCCCC5)cccc34)c3ccccc3nc12 |  | 200 | inactive |  | 
0.16 | O=C(NCCN1CCCCC1)c1cccc2c(NCCCCCCCCNc3c4ccccc4nc4c(C(=O)NCCN5CCCCC5)cccc34)c3ccccc3nc12 |  | 99 | inactive |  | 
0.25 | CN1CCC(NC(=O)c2cccc3c(NCCCCCCNc4c5ccccc5nc5c(C(=O)NC6CCN(C)CC6)cccc45)c4ccccc4nc23)CC1 |  | 210 |  |  | 
0.175 | CN1CCC(NC(=O)c2cccc3c(NCCCCCCCCNc4c5ccccc5nc5c(C(=O)NC6CCN(C)CC6)cccc45)c4ccccc4nc23)CC1 |  | 130 |  |  | 43
0.24 | CN1CCC(NC(=O)c2cccc3c(NCCCNCCCNc4c5ccccc5nc5c(C(=O)NC6CCN(C)CC6)cccc45)c4ccccc4nc23)CC1 |  | 680 |  |  | 50
0.135 | O=C(NCCN1CCCCC1)c1cccc2c(NCCCCNCCCNc3c4ccccc4nc4c(C(=O)NCCN5CCCCC5)cccc34)c3ccccc3nc12 |  | 230 | inactive |  | 
0.11 | CN1CCC(NC(=O)c2cccc3c(NCCNCCNCCNc4c5ccccc5nc5c(C(=O)NC6CCN(C)CC6)cccc45)c4ccccc4nc23)CC1 |  | 1100 |  |  | 40
0.21 | CN1CCC(NC(=O)c2cccc3c(NCCCCNCCCNc4c5ccccc5nc5c(C(=O)NC6CCN(C)CC6)cccc45)c4ccccc4nc23)CC1 |  | 340 |  |  | 
